Compounds with a hit are over-represented: about 2.5% of the library has one in this group of screens.
E-sel inducer: E-selectin induction in HUVECs, primary screen, imaging, HUVEC, immunofluorescence imaging, single point; P16581; 0.37% of 260,000 active; normalized: neutral wells 0, TNF-alpha wells 100; activation, % at 7.58 µM; AID 686992, 2013;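 active = mean E-selectin-positive cell signal at least 10% of the positive control, reached in at least 60% of replicates, without over 20% cell loss; inconclusive = no rule given, readout overlaps actives, possibly toxicity-flagged; inactive = the rest, including those meeting only one limit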
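Read-out: % PE-positive cells | Test system: HUVEC | Doses: One compound dose added by pin transfer | Buffer or medium: EGM-2 over gelatin coat | Signal: Immunofluorescence imaging | Benchmarks: TNF-alpha, DMSO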
PglD DTNB: C. jejuni PglD acetyltransferase inhibitors, primary screen, biochemical, DTNB colorimetric, single point | inhibition, % at 12.5 µM | 0.098% of 360,000 active | purified PglD enzyme, DTNB colorimetric CoA detection | UDP-N-acetylbacillosamine N-acetyltransferase PglD (Campylobacter jejuni) | AID 602405, 2012; in the data active = inhibition above about 16%, passing the limit was not always enough; inconclusive = no clear call, values can overlap the other calls
DENV2 CPE: inhibitors of DENV2 cytopathic effect, primary screen, cell-based, plate reader, single concentration; AID 651640, 2012; 1.7% of 350,000 active; DENV2-infected cells, cytopathic effect rescue; CPE inhibition, % at 9.99 µM; in the data active = CPE inhibition above about 20%, passing the limit was not always enough; inconclusive = no clear call, values can overlap the other calls; tested in BHK-21 cells;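 note: 0% = median of neutral control wells and 100% = median of positive control wells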
ERAP1 HTS inh: human ERAP1 aminopeptidase inhibitors, primary screen, biochemical, single point, plate reader. Endoplasmic reticulum aminopeptidase 1 (Homo sapiens), Q9NZ08. recombinant ERAP1, Leu-AMC fluorescence, 60 min. inhibition, % at 10.7 µM. 0.15% of 340,000 active. AID 652197, 2013;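 active = mean replicate inhibition of at least 30%, or all replicates individually reaching that 30% level; inactive = mean below 30% and not every replicate reaching it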;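 note: 0% = neutral control wells and 100% = L-leucinethiol positive control wells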
Target sequence (Q9NZ08 whole entry, looked up): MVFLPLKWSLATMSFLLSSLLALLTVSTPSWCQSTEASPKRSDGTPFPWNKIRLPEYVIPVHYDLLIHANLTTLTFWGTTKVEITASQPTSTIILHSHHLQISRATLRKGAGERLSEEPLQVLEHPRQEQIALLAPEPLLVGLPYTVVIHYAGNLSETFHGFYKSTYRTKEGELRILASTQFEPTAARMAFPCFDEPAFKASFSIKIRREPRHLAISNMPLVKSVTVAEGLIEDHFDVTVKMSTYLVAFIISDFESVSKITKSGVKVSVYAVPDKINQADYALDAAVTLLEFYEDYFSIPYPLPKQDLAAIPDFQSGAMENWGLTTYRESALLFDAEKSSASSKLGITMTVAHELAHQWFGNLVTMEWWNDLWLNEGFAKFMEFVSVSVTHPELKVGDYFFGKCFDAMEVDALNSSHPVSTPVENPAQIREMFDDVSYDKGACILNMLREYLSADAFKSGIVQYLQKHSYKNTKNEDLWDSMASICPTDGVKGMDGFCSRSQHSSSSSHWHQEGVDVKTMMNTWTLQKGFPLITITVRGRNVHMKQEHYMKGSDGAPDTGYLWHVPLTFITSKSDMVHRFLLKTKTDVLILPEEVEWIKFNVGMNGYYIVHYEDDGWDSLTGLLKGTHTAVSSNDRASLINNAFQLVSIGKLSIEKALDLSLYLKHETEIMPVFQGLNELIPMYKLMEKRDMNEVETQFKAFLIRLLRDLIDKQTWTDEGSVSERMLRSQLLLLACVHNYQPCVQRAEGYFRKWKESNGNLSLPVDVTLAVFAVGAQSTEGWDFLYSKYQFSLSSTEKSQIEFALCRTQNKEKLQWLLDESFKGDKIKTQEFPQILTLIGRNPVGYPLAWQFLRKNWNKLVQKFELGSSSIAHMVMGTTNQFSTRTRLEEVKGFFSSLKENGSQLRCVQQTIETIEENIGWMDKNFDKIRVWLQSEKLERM
SIRT5 inh: SIRT5 desuccinylase inhibitors, primary screen, biochemical, fluorescence imaging, single point, set 5; 1.1% of 330,000 active; AID 652115, 2013; inhibition, % at 15 µM; NAD-dependent protein deacylase sirtuin-5, mitochondrial (Homo sapiens), Q9NXA8; Purified SirT5, succinyl-peptide AMC, trypsin-coupled fluorescence; in the data active = inhibition above about 15%; inconclusive = no clear call, values can overlap the other calls
* = called active by the depositor; ? = inconclusive; · = not tested or not shown.

SMILES | E-sel inducer | PglD DTNB | DENV2 CPE | ERAP1 HTS inh | SIRT5 inh
COc1cc(OC)cc(C(=O)N[C@H](C(=O)OCC(=O)c2c[nH]c3ccccc23)C(C)C)c1 | 0.1 | -4.1 | -1.7 | -0.8 | -3.4
COc1ccc(NC(=O)N(C)C[C@H]2Oc3ccc(NS(=O)(=O)c4ccccc4)cc3C(=O)N([C@H](C)CO)C[C@@H]2C)cc1 | -0.1 | 0.0 | 29.1* | 1.6 | -2.3
CCCCC1OC2(C)OC(=N)C1(C#N)C(C#N)(C#N)C2c1ccccc1 (stereo unspecified) | · | · | 72.7* | -20.9 | ·
C[C@@H]1CN([C@@H](C)CO)C(=O)c2cc(C#CC3CCCCC3)cnc2O[C@@H]1CN(C)S(=O)(=O)c1cccc(F)c1 | -0.3 | -1.6 | -0.5 | 0.5 | 17.8*
OC(CSc1nnnn1-c1ccccc1)Cn1c2ccccc2c2ccccc21 (stereo unspecified) | -0.1 | · | 21.2* | -4.3 | ·
O=C1OC(c2cc(Br)c(O)c(Br)c2)c2ccccc21 (stereo unspecified) | 0.3 | · | 3.9 | -1.5 | ·
Cn1c(=O)c2c(nc(CCc3ccccc3)n2C)n(C)c1=O | -1.1 | -6.0 | -0.7 | 1.1 | ·
C[C@]12CCC(=O)CC1CCC1C2CC[C@@]2(C)C1CC[C@@]21CCO1 (stereo partly specified) | 50.1* | 6.4 | -6.8 | -0.3 | -5.8
O=C(c1cc2nc(-c3ccccc3)cc(C(F)(F)F)n2n1)N1CCCC1 | -0.5 | · | · | · | 21.3*
Cc1noc(C)c1NC(=O)N(C)C[C@@H]1Oc2c(NC(=O)NC3CCCCC3)cccc2C(=O)N([C@@H](C)CO)C[C@H]1C | -0.2 | 1.0 | -6.7 | -0.6 | -3.7
CCNC(=O)Nc1ccc2c(c1)C(=O)N(C)[C@@H]1CC[C@H](CC(=O)NCc3ccccc3F)O[C@H]1CO2 | 0.0 | 2.7 | 70.6* | -1.6 | 0.0
O=C(CCN1C(=O)c2ccccc2S1(=O)=O)N1CCN(c2ccccc2F)CC1 | 0.2 | -4.4 | ? | 2.1 | 1.9
CO[C@@H]1CN(C)C(=O)c2cc(NS(=O)(=O)c3ccccc3)ccc2OC[C@@H](C)NC[C@@H]1C | -0.1 | 0.6 | 29.2* | -0.7 | ·
COc1ccc(NC(=O)CSCC(=O)Nc2ccc(C)c(S(=O)(=O)N3CCCCCC3)c2)cc1 | 0.1 | 0.7 | ? | 0.1 | 0.6
COc1ccc(NC(=O)Nc2ccc3c(c2)C(=O)N([C@@H](C)CO)C[C@@H](C)[C@@H](CN(C)C(=O)Nc2ccc(OC)cc2)O3)cc1 | 0.0 | 3.9 | 25.7* | -0.2 | 1.4
CC(C)(C)OC(=O)N1CCC[C@@H]1C(=O)N1CCC[C@@H]1C(=O)NCc1ccccc1Cl | -0.1 | · | 33.5* | 0.7 | 6.3
Cc1cccnc1C(NC(=O)C1CCN(CCCc2ccccc2)CC1)c1ccc(Cl)cc1 (stereo unspecified) | -0.1 | 2.2 | 20.2* | -10.4 | 1.7
C[C@@H]1CN([C@@H](C)CO)S(=O)(=O)c2ccc(C#CCN(C)C)cc2O[C@@H]1CN(C)Cc1ccccc1F | 0.5 | -0.5 | 44.7* | 1.0 | 3.5
COc1ccc(S(=O)(=O)Nc2ccc3c(c2)C(=O)N([C@H](C)CO)C[C@H](C)[C@H](CN(C)S(=O)(=O)c2ccc(F)cc2)OCCCC[C@@H](C)O3)cc1 | 0.1 | -2.4 | -5.1 | -0.7 | 9.3
C[C@H]1CN([C@@H](C)CO)C(=O)c2cc(N(C)C)ccc2O[C@@H]1CN(C)Cc1ccc(C(F)(F)F)cc1 | 0.1 | 0.1 | 5.8 | 0.1 | ·
Cn1c(=O)c2c(nc(OCCc3ccccc3)n2C)n(C)c1=O | -0.1 | 8.0 | 0.1 | 0.7 | 25.8*
Cc1cc(NC(=O)c2noc3c2CCc2ccccc2-3)no1 | 0.1 | -1.0 | 3.2 | 3.9 | -4.7
C=Cn1cc[n+](CC(=O)c2ccc(Br)cc2)c1 | 0.0 | 2.8 | 7.6 | 9.3 | -4.5
CN1CCN(c2ccc(S(=O)(=O)N3CCCCC3)cc2NC(=O)Cc2c(F)cccc2Cl)CC1 | · | -0.7 | -2.5 | 4.8 | -8.2
CCN(CC)C(=O)[C@H]1C[C@H](CC(=O)NCCc2ccccn2)C(=O)N2CCc3c([nH]c4cc(-c5ccco5)ccc34)[C@]12C | 2.0 | 0.6 | 0.5 | · | -5.3
SMILES | E-sel inducer | PglD DTNB | DENV2 CPE | ERAP1 HTS inh | SIRT5 inh
CC(C)NC(=O)N(C)C[C@H]1OCc2cnnn2CCCC(=O)N([C@@H](C)CO)C[C@@H]1C | 0.1 | 1.1 | 45.3* | -0.7 | 2.7
O=C(Oc1ccc(F)c(F)c1)c1ccc2c(=O)n3c(nc2c1)CCC3 | 1.9 | 4.1 | 11.1 | 4.3 | 12.6
Cc1cccc(CSCC(=O)NCc2ccc(S(N)(=O)=O)cc2)c1 | -0.2 | -3.7 | -5.0 | -2.2 | 15.2*
COc1ccc(CN(C)C[C@H]2OCCCC[C@@H](C)Oc3ccc(NS(=O)(=O)c4ccc(Cl)cc4)cc3C(=O)N([C@H](C)CO)C[C@@H]2C)cc1 | · | 1.4 | ? | -3.0 | 2.3
COc1ccc(C2/C(=C(/O)c3ccccc3)C(=O)C(=O)N2CO)cc1 (stereo unspecified) | · | -3.1 | · | · | ·
Cc1ccc(C(=O)NCC(=O)Nc2ccc(S(=O)(=O)Nc3cc(C)nc(C)n3)cc2)cc1 | · | -3.5 | 55.8* | 0.8 | 1.7
Cc1ccccc1S(=O)(=O)N1CCCCN2[C@H](CO)[C@H](c3ccc(-c4ccccc4)cc3)[C@H]2C1 | · | 2.2 | -2.6 | 5.0 | 17.4*
CC(=O)c1cccc(Nc2ccc(Br)cc2)c1 | 0.4 | 9.5 | -0.1 | 6.6 | 0.2
O=C(CSc1ccc(-c2ccccc2)nn1)c1cccs1 | 1.0 | · | · | 9.0 | 16.2*
C[C@@H]1CCCCO[C@H](CN(C)C(=O)Cc2ccccc2)[C@H](C)CN([C@H](C)CO)C(=O)c2cc(NS(=O)(=O)c3ccc(F)cc3)ccc2O1 | 0.5 | 4.0 | 27.6* | · | ·
COCC(=O)N(C)C[C@@H]1Oc2cc(-c3ccc(F)cc3)ccc2S(=O)(=O)N([C@H](C)CO)C[C@@H]1C | -0.3 | 11.1 | -2.7 | -0.1 | -3.1
C[C@H]1CN([C@@H](C)CO)C(=O)CCCn2nncc2CO[C@@H]1CN(C)C(=O)CCCN(C)C | 0.3 | -0.4 | -8.8 | 2.9 | 22.1*
C=CCCC1CN(Cc2ccc(OC)cc2)S(=O)(=O)c2c(Oc3ccc(F)cc3OC)cccc2O1 (stereo unspecified) | 0.0 | · | 9.0 | -2.3 | 1.2
Cc1ccc(N(CC(=O)NC(C)(C)C)C(=O)CNC(=O)c2cccs2)cc1 | · | · | 0.1 | 0.4 | 6.1
Cc1cc(C(=O)N/N=C2/CC(C)CC(C)(C)C2)c(C)o1 (stereo unspecified) | -0.4 | · | -0.7 | -5.5 | 41.3*
C[C@H]1CN([C@@H](C)CO)S(=O)(=O)c2ccc(C#CC3CC3)cc2O[C@@H]1CN(C)Cc1ccccc1F | -0.3 | -1.2 | -9.6 | -3.3 | 17.4*
C[C@@H]1CN([C@@H](C)CO)C(=O)c2cc(NS(C)(=O)=O)ccc2O[C@@H](C)CCCCO[C@H]1CN(C)S(=O)(=O)c1ccc(F)cc1 | -0.1 | 3.6 | 67.2* | 3.0 | 1.9
C[C@H]([C@H](O)c1ccccc1)N(C)C(=O)CN | 0.1 | 4.5 | -1.5 | -1.5 | 21.3*
Cc1nc2ccc(NC(=O)c3ccc(=O)[nH]c3)cc2s1 | 0.4 | 4.1 | -1.6 | 37.0* | -4.0

Screening data (PubChem)
